Reference: ChEMBL document CHEMBL1149392, “PTP-1B inhibitors: cyclopenta[d][1,2]-oxazine derivatives” (Bioorg Med Chem Lett, 2006)

Experiments:
[1] = molecular target: T1, Tyrosine-protein phosphatase non-receptor type 1 (Homo sapiens, UniProt P18031); test: Inhibitory activity against recombinant human PTP1B
T1 sequence (P18031 whole entry): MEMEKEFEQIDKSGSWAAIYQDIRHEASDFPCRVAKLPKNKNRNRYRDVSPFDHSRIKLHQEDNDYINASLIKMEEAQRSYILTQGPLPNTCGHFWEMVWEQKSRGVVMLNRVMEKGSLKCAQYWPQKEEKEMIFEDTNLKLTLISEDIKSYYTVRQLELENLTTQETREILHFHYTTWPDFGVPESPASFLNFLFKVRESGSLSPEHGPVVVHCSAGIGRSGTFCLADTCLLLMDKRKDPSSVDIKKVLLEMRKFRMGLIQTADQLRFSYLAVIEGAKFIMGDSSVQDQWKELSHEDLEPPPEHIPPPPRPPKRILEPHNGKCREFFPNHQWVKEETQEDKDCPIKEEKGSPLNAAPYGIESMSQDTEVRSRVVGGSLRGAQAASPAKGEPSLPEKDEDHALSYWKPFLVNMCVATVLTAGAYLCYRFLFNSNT
In short: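 Recombinant human PTP-1B (0.1 μg) incubated with 20 μM fluorescein diphosphate and compound in 30 mM Tris, 75 mM NaCl, 0.67 mM EDTA, 1 mM DTT, pH 8.0, for 1 h at room temperature. Product fluorescein monophosphate read by fluorescence (ex 485 nm, em 538 nm). IC50 reported.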

[2] = molecular target: T2, M-phase inducer phosphatase 2 (Homo sapiens, UniProt P30305); test: Inhibitory activity against cdc25B phosphatase
T2 sequence (P30305 whole entry): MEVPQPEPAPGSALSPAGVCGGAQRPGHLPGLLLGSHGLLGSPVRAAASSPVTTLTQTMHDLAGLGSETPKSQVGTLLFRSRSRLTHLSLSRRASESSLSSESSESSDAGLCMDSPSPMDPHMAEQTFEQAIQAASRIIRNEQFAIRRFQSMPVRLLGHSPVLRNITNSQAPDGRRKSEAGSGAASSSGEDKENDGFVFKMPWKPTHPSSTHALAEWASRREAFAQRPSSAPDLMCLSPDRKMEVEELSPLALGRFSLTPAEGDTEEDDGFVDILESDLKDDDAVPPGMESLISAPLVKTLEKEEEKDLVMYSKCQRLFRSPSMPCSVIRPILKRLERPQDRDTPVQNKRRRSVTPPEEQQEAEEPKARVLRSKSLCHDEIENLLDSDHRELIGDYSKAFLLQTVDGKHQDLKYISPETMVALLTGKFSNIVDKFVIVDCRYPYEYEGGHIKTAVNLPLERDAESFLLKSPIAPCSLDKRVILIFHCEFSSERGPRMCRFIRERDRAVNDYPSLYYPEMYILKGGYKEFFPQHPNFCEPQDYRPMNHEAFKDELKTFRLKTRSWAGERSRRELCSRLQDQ
In short: (§1)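 Selectivity panel of nine phosphatases, each assayed with fluorescein diphosphate at the same concentration as in the PTP-1B assay (20 μM). IC50 values (μM) reported.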

[3] = molecular target: Dual specificity protein phosphatase 3 (Homo sapiens, UniProt P51452); test: Inhibitory activity against VH1-related phosphatase VHR; in short: as §1
Chain of Dual specificity protein phosphatase 3 (P51452 whole entry): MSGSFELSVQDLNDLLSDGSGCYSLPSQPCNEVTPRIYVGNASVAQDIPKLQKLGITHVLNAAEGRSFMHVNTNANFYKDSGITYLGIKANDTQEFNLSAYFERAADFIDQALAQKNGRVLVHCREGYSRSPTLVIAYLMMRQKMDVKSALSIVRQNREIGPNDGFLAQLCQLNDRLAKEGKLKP

[4] = Inhibitory activity against protein phosphatase type 2A; in short: as §1

Compound | IC50 [1] | IC50 [2] | IC50 [3] | IC50 [4]
CCCCCCCCCCCCCCc1ccc(C(=O)c2ccc3c(-c4ccc(OCC(=O)O)cc4)nocc2-3)cc1 | 140 nM | 0.12 µM |  | 
COc1ccc(C(=O)c2ccc3c(-c4ccc(OCC(=O)O)cc4)nocc2-3)cc1 | 800 nM | 16.1 µM | 181 µM | > 10 µM
NCc1ccc(C(=O)c2ccc3c(-c4ccc(OCC(=O)O)cc4)nocc2-3)cc1 | 2160 nM | 10 µM |  | 
